Assay results taken from PubChem BioAssay.
Inconclusive results are not listed.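 How the source made its calls, unless noted: active means cell viability at or below a set limit in both duplicate runs, the limit being the all-compound median minus 4 SD (cut at about 23% in these data, passing the limit was not always enough); inconclusive means no clear call, values can overlap the other calls; inactive means the rest.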

Legend:
[1] = OD615 S. cerevisiae growth inhibition, permissive medium, pilot counter-assay, permissive growth control for S. cerevisiae lifespan shortening project (AID 705;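 active means growth inhibition above 25% in both replicates, a cutoff set 3 SD above the mean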); conditions: OD615, 24 h, at 10 µM, active compounds read high
How it was run: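 Material: engineered DeaD yeast; Compound: one dose 10 µM, DMSO 0.25% final; Detection: absorbance (optical density) at 615 nm; Buffer or medium: permissive raffinose/galactose medium; Timing: 24 h exposure, 30 °C.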

[2] = Restrictive medium S. cerevisiae growth inhibition, OD615, pilot screen of yeast lifespan reduction project, restrictive growth control (AID 706;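 active means growth inhibition above a set limit, 3 SD over mean compound inhibition, in both replicates, cut at about 43% in these data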;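 further: modified DeaD lifespan yeast strain shifted to restrictive glucose medium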); conditions: OD615, 48 h, at 10 µM, active compounds read high
How it was run: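 Buffer or medium: restrictive glucose medium (CSMM-D); test system: modified S. cerevisiae; doses: single dose of 10 µM compound final, 0.25% DMSO; schedule: 48 h compound exposure at 30 °C; detection: absorbance (optical density) measured at 615 nm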

[3] = viability gain of MRP-1-high H69AR cells under doxorubicin, pilot screen, MRP-1 activator project, CellTiter-Glo, duplicate (AID 807;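 active means viability increase at or above a cutoff of the median across tested compounds plus 3 SD, cut at about 8.5% in these data, passing the limit was not always enough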;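 further: compound pretreatment 18-22 h then 72 h combined with doxorubicin; 0% = doxorubicin alone and 100% = vehicle without doxorubicin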); conditions: H69AR viability with doxorubicin, CellTiter-Glo luminescence; at 10 µM; active compounds read high
[4] = growth suppression of beta-catenin knockout HCT116, pilot screen, human colon tumor cells (AID 823); conditions: CellTiter-Glo, 60 h, at 10 µM, active compounds read low;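 further: 0% = wells killed by 20 µM Hyamine and 100% = untreated DMSO cell wells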
[5] = growth suppression of PTEN-deleted HCT116, pilot screen, cell-based, HCT116 clonal line, CellTiter-Glo (AID 824;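 active means viability at or below 27.92% in each of two runs, the all-compound median minus 4 SD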;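 further: 0% = 20 µM Hyamine control and 100% = vehicle cell control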); conditions: 60 h, at 10 µM, active compounds read low
[6] = inhibitors of the yeast RAM network, pilot screen, dse1pr::URA3 reporter, 5-FOA selection (AID 869;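 active means inhibition over a set limit, the all-compound mean plus 3 SD, in both replicate runs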;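 further: 0% = DMSO wells with no growth and 100% = 10 µM 1-NA-PP1 with full growth; RAM network block rescues cells from 5-FOA so hits raise OD615 growth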); conditions: S. cerevisiae dse1pr::URA3 5-FOA growth, OD615, 2 d; at 10 µM; active compounds read high; strain carries analog-sensitive mutant Cbk1 kinase
[7] = RAM signaling pathway blockade in yeast – S. cerevisiae, Pdr1DBD-CYC8 efflux-inhibited sensitized strain, primary screen (AID 1298;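 active means RAM network inhibition above 8.4% in each of two replicates, 3 SD over the compound average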;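 further: 0% = DMSO untreated cells without growth and 100% = 10 µM 1-NA-PP1 full growth; higher means more yeast growth rescued from 5-FOA killing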); conditions: S. cerevisiae cbk1-as DSE1-URA3 strain, 5-FOA growth OD615, 2 d; at 50 µM; active compounds read high

O=C(COc1ccccc1)Nc1nnc(-c2ccccc2)o1
inactive: growth inhibition [1] -5.84% | growth inhibition [2] 4.22% | viability increase [3] 0.2% | viability [4] 104% | viability [5] 94.1% | inhibition [6] 1.29% | RAM network inhibition [7] -1.25%

CCOC(=O)c1sc(NC(=O)c2ccco2)nc1-c1ccccc1
inactive: growth inhibition [1] -1.62% | growth inhibition [2] -1.76% | viability increase [3] -2.38% | viability [4] 105% | viability [5] 95.5% | inhibition [6] 4.44% | RAM network inhibition [7] 4.08%

Cc1cccc(-n2ncc3c(N(C)Cc4ccccc4)ncnc32)c1
inactive: growth inhibition [1] -2.16% | growth inhibition [2] -0.895% | viability increase [3] 5.35% | viability [4] 109% | viability [5] 88.7% | inhibition [6] 0.7% | RAM network inhibition [7] 4.33%

O=C1c2ccccc2C(Nc2ccc3c(c2)OCO3)N1Cc1ccco1 (stereo not drawn)
inactive: growth inhibition [1] 5.28% | growth inhibition [2] -10.7% | viability increase [3] -4.48% | viability [4] 78% | viability [5] 73.3% | inhibition [6] 1.98% | RAM network inhibition [7] 2.26%

Cc1cccc(N2CCN(S(C)(=O)=O)CC2)c1C
inactive: growth inhibition [1] -14.5% | growth inhibition [2] -14.1% | viability increase [3] -0.12% | viability [4] 108% | viability [5] 95.3% | inhibition [6] 0.76% | RAM network inhibition [7] 5.4%

Cc1cccn2cc(-c3ccc(S(=O)(=O)N4CCOCC4)cc3)nc12
inactive: growth inhibition [1] -12.6% | growth inhibition [2] -19.7% | viability increase [3] -1.3% | viability [4] 83.5% | viability [5] 91% | inhibition [6] 1.75% | RAM network inhibition [7] 2.29%

Cc1ccc(CSc2nc3c(c(=O)[nH]c(=O)n3C)n2CCC(C)C)cc1
inactive: growth inhibition [1] -2.01% | growth inhibition [2] -11.3% | viability increase [3] -7.6% | viability [4] 53.1% | viability [5] 51.2% | inhibition [6] 4.83% | RAM network inhibition [7] 7.58%

Cc1ccc(O)c(NC(=O)CCC2CCCCC2)c1
inactive: growth inhibition [1] -1.6% | growth inhibition [2] 1.04% | viability increase [3] -3.63% | viability [4] 89.4% | viability [5] 84.5% | inhibition [6] 4.25% | RAM network inhibition [7] 4.08%

CCCSc1nc2c(cnn2-c2ccc(F)cc2)c(=O)[nH]1
inactive: growth inhibition [1] -5.3% | growth inhibition [2] -3.29% | viability increase [3] -2.46% | viability [4] 95% | viability [5] 94.7% | inhibition [6] 0.82% | RAM network inhibition [7] 2.71%

O=C(CN1CCN(c2ccccn2)CC1)Nc1cccc(C(F)(F)F)c1
inactive: growth inhibition [1] -3.17% | growth inhibition [2] 5.07% | viability increase [3] -1.96% | viability [4] 97.9% | inhibition [6] 2.27% | RAM network inhibition [7] 2.45%

CCC(=O)c1cc(F)c(N2CCN(S(=O)(=O)c3ccccc3)CC2)cc1C
inactive: growth inhibition [1] -21.4% | growth inhibition [2] 0.885% | viability increase [3] 0.77% | viability [4] 59.2% | inhibition [6] 0.65% | RAM network inhibition [7] 1.67%

CCN(CC)CCOc1ccc(Br)cc1
inactive: growth inhibition [1] -12.9% | growth inhibition [2] -12.2% | viability increase [3] -0.72% | viability [4] 90.1% | viability [5] 103% | inhibition [6] 1.24% | RAM network inhibition [7] 1.1%

N#C/C(=C(/O)CN1C(=O)c2ccccc2C1=O)c1nc2ccccc2[nH]1
inactive: growth inhibition [1] -9.93% | growth inhibition [2] -4.08% | viability increase [3] 0.55% | viability [4] 100% | viability [5] 94.4% | inhibition [6] 4.51% | RAM network inhibition [7] 4.04%

CCN(CC)C(=O)CSc1nnc(-c2ccccc2)n1N
inactive: growth inhibition [1] 3.57% | growth inhibition [2] -0.035% | viability increase [3] -2.74% | viability [4] 93.3% | inhibition [6] 0.76% | RAM network inhibition [7] -0.62%

O=C(O)CN1C(=O)Nc2ccc(Br)cc2C1c1ccccc1 (stereo not drawn)
inactive: growth inhibition [1] 0.155% | growth inhibition [2] -8.88% | viability increase [3] -2.28% | viability [4] 93.6% | inhibition [6] -0.025% | RAM network inhibition [7] 0.79%

CC(=O)N1CCc2c(sc(NC(=O)C3CC3)c2-c2nc3ccccc3s2)C1
inactive: growth inhibition [1] 0.95% | growth inhibition [2] -2.89% | viability increase [3] -3.03% | viability [4] 65.4% | viability [5] 63.4% | inhibition [6] 1.99% | RAM network inhibition [7] 4.93%

O=C(Nc1ccc(SC(F)F)cc1)C1=COCCO1
inactive: growth inhibition [1] -0.035% | growth inhibition [2] 10.5% | viability increase [3] 2.59% | viability [4] 93.8% | viability [5] 90.1% | inhibition [6] 1.4% | RAM network inhibition [7] 5.17%

Cc1cc2ncn(CC(O)COC3CCCCC3)c2cc1C (stereo not drawn)
inactive: growth inhibition [1] -8.15% | growth inhibition [2] -2.2% | viability increase [3] -2.98% | viability [4] 89.9% | viability [5] 90.3% | inhibition [6] 1.75% | RAM network inhibition [7] 4.21%

CC1CN(c2ncnc3c2cnn3-c2ccc(Cl)cc2)CC(C)O1 (stereo not drawn)
inactive: growth inhibition [1] -3.73% | growth inhibition [2] -8.06% | viability increase [3] 3.8% | viability [4] 100% | viability [5] 88.4% | inhibition [6] 1.4% | RAM network inhibition [7] 3.95%

CC(C)OCCCNC(=O)c1ccc(NC(=O)C2CCCO2)cc1 (stereo not drawn)
inactive: growth inhibition [1] -12.9% | growth inhibition [2] -8.97% | viability increase [3] -1.08% | viability [4] 99.9% | inhibition [6] 1.57% | RAM network inhibition [7] 1.15%

O=C(C1CC(c2ccc(F)cc2)=NO1)N1CCN(Cc2ccccc2)CC1 (stereo not drawn)
inactive: growth inhibition [1] -0.77% | growth inhibition [2] -2.39% | viability increase [3] -1.28% | viability [4] 96.2% | viability [5] 101% | inhibition [6] 1.8% | RAM network inhibition [7] 2.3%

CCc1ccc(C2CC(=O)N3CN(c4ccccc4)CSC3=C2C#N)cc1 (stereo not drawn)
inactive: growth inhibition [1] 3.98% | growth inhibition [2] 21.7% | viability increase [3] -3.73% | viability [4] 101% | viability [5] 90.6% | inhibition [6] 1.68% | RAM network inhibition [7] -0.78%

Cc1cc(OCc2ccc(F)cc2)nc(-c2ccccc2O)n1
inactive: growth inhibition [1] -0.25% | growth inhibition [2] -3.18% | viability increase [3] 2.19% | viability [4] 76.6% | viability [5] 70.3% | inhibition [6] 1.35% | RAM network inhibition [7] 2.72%

COc1ccccc1-c1nc2n(n1)C(c1ccccc1Cl)C(C(N)=O)=C(C)N2 (stereo not drawn)
inactive: growth inhibition [1] -11.6% | growth inhibition [2] -6.96% | viability increase [3] -6.22% | viability [4] 91% | viability [5] 85.9% | inhibition [6] -0.085% | RAM network inhibition [7] -1.52%
